Test results taken from ChEMBL document CHEMBL3393048, “Discovery of potent cytotoxic ortho-aryl chalcones as new scaffold targeting tubulin and mitosis with affinity-based fluorescence” (J Med Chem, 2014).
pIC50: −log10 of the molar value. Active and inactive are the calls of the source. The calls are words filed in the database; no cut-off is given here.

What was measured:
[1] = Antiproliferative activity against human CNE2 cells after 48 hrs by SRB method; type: functional, cell-based; settings: CNE-2, 48 h
Summary of the method: (§1)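 SRB assay. Cells in DMEM high glucose with 10% FBS were seeded at 5000/well and grown 24 h; a day-0 plate was fixed at that point. Compounds were added in triplicate for 48 h. IC50 came from nonlinear regression of dose–response curves from at least two independent experiments.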

SW480 = experiment: Antiproliferative activity against human SW480 cells after 48 hrs by SRB method; type: functional, cell-based; settings: SW480, 48 h; summary of the method: as §1
HepG2 = experiment: Antiproliferative activity against human HepG2 cells after 48 hrs by SRB method; type: functional, cell-based; settings: HepG2, 48 h; summary of the method: as §1
MCF7 [2] = experiment: Antiproliferative activity against human MCF7 cells after 48 hrs by SRB method; type: functional, cell-based; settings: MCF7, 48 h; summary of the method: as §1
A549 [3] = experiment: Antiproliferative activity against human A549 cells after 48 hrs by SRB method; type: functional, cell-based; settings: A549, 48 h
Summary of the method: as §1, with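 “h. Cells were fixed with TCA at 4 °C for 1 h, stained with 0.4% SRB, and the dye was solubilized in 10 mM Tris pH 10.4. OD was read at 515 nm with day-0 OD subtracted.” for “h.”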

MCF7 [4] = experiment: Drug resistance index, ratio of IC50 for doxorubicin-resistant human MCF7 cells to IC50 for human MCF7 cells; type: functional
Summary of the method: (§2)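 Drug resistance index = IC50 in the resistant line / IC50 in its parental line. […] Pairs: A549/CDDP vs A549, MCF-7/DOX vs MCF-7, A2780/TAX vs A2780, HCT-8/VCT vs HCT-8.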

Tubulin = experiment: Inhibition of tubulin polymerization (unknown origin) by DAPI staining-based fluorescence microscopy; type: protein-complex assay, Homo sapiens
Summary of the method: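 Purified tubulin (99% pure; 20 μM as supplied) mixed with compound in general tubulin buffer (80 mM PIPES pH 6.9, 2.0 mM MgCl₂, 0.5 mM EGTA) with 1 mM GTP, 20% glycerol and DAPI reporter. Polymerization tracked kinetically at 37 °C as fluorescence rise (ex 360, em 450 nm). Duplicate wells per concentration. IC50 from at least two independent experiments.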

A549 [5] = experiment: Drug resistance index, ratio of IC50 for cis-platinum-resistant human A549 cells to IC50 for human A549 cells; type: functional; summary of the method: as §2
[6] = Antiproliferative activity against vincristine-resistant human HCT8 cells after 48 hrs by SRB method; type: functional, cell-based; settings: HCT-8, 48 h
Summary of the method: as §1, with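 “h. Cells were fixed with TCA at 4 °C for 1 h, stained with 0.4% SRB, and the dye was solubilized in 10 mM Tris pH 10.4. OD was read at 515 nm with day-0 OD subtracted.” for “h.”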

[7] = Drug resistance index, ratio of IC50 for vincristine-resistant human HCT8 cells to IC50 for human HCT8 cells; type: functional, HCT-8; summary of the method: as §2
A549 [8] = experiment: Antiproliferative activity against cis-platinum-resistant human A549 cells after 48 hrs by SRB method; type: functional, cell-based; settings: A549, 48 h
Summary of the method: as §1, with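 “h. Cells were fixed with TCA at 4 °C for 1 h, stained with 0.4% SRB, and the dye was solubilized in 10 mM Tris pH 10.4. OD was read at 515 nm with day-0 OD subtracted.” for “h.”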

A2780 [9] = experiment: Antiproliferative activity against human A2780 cells after 48 hrs by SRB method; type: functional, cell-based; settings: A2780, 48 h; summary of the method: as §1
MCF7 [10] = experiment: Antiproliferative activity against doxorubicin-resistant human MCF7 cells after 48 hrs by SRB method; type: functional, cell-based; settings: MCF7, 48 h; summary of the method: as §1
[11] = Antiproliferative activity against human HCT8 cells after 48 hrs by SRB method; type: functional, cell-based; settings: HCT-8, 48 h; summary of the method: as §1
A2780 [12] = experiment: Drug resistance index, ratio of IC50 for taxol-resistant human A2780 cells to IC50 for human A2780 cells; type: functional; summary of the method: as §2
A2780 [13] = experiment: Antiproliferative activity against taxol-resistant human A2780 cells after 48 hrs by SRB method; type: functional, cell-based; settings: A2780, 48 h; summary of the method: as §1
Tubulin (Homo sapiens) = Tubulin (Homo sapiens) (UniProt P68371+Q9H4B7+P0DPH7+P68366+Q13509+Q71U36+P04350+Q3ZCM7+P07437+P68363+Q9BQE3+Q6PEY2+Q13885+Q9BVA1+Q9BUF5); experiment: Inhibition of tubulin polymerization (unknown origin) at 20 uM by DAPI staining-based fluorescence microscopy; type: protein-complex assay

SMILES | pIC50 [1] | pIC50 (SW480) | pIC50 (HepG2) | pIC50 (MCF7 [2]) | pIC50 (A549 [3]) | other results
COc1ccc(/C=C/C(=O)c2ccccc2-c2ccc(F)nc2)cc1 | 6.80 | 6.48 | 6.54 | 5.57 | 6.03 | 
COc1ccc(/C=C/C(=O)c2ccccc2-c2ccc(F)nc2)cc1OC | 5.80 | 5.89 | 6.00 | 5.55 | 5.92 | 
COc1cc(C(=O)/C=C/c2ccccc2-c2ccc(F)nc2)ccc1O | 4.72 | 5.07 | 5.00 | 4.57 | 4.89 | 
O=C(/C=C/c1ccccc1-c1ccc(F)nc1)c1cccc(O)c1 | 5.06 | 5.13 | 5.19 | 4.92 | 5.16 | 
COc1ccc(/C=C/C(=O)c2ccccc2-c2cccnc2)cc1 | 7.19 | 6.70 | 7.01 | 6.08 | 6.24 | 
COc1ccc(/C=C/C(=O)c2ccccc2-c2ccc(OC)c(OC)c2)cc1 | 6.49 | 6.05 | 6.22 | 5.96 | 5.80 | 
COc1ccc(/C=C/C(=O)c2ccccc2-c2cc(OC)c(OC)c(OC)c2)cc1O | 6.10 | 6.52 | 6.72 | 6.17 | 6.54 | Ratio IC50 (MCF7 [4]): 0.24; pIC50 (Tubulin): 5.55; Ratio IC50 (A549 [5]): 2; pIC50 [6]: 5.70; Ratio IC50 [7]: 4; pIC50 (A549 [8]): 6.23; pIC50 (A2780 [9]): 6.42; pIC50 (MCF7 [10]): 6.77; pIC50 [11]: 6.28; Ratio IC50 (A2780 [12]): 4.3; pIC50 (A2780 [13]): 5.80
O=C(/C=C/c1cccs1)c1ccccc1-c1ccc(F)cc1 | 5.23 | 4.80 | 5.21 | 5.02 | 4.92 | inhibition (Tubulin (Homo sapiens)): Active
COc1ccc(C(=O)/C=C/c2ccccc2-c2ccc(F)cc2)cc1 | 5.05 | 5.08 | 5.20 | 5.06 | 5.09 | 
COc1ccc(C(=O)/C=C/c2ccccc2-c2ccc(F)cc2)cc1OC | 5.12 | 5.08 | 5.18 | 5.15 | 5.12 | 
O=C(/C=C/c1ccccc1-c1ccc(F)cc1)c1cccc(O)c1 | 5.14 | 5.06 | 5.38 | 5.03 | 5.16 | 
COc1ccc(CNC(=O)c2ccccc2-c2ccc(F)cc2)cc1 | < 4.30 | < 4.30 | < 4.30 | < 4.30 | < 4.30 | 
COc1cccc(/C=C/C(=O)c2ccccc2-c2ccc(F)cc2)c1OC | 5.28 | 5.24 | 5.30 | 5.28 | 5.15 | inhibition (Tubulin (Homo sapiens)): Active
COc1ccc(/C=C/C(=O)c2ccccc2-c2cccc(F)c2)cc1OC | 6.19 | 6.80 | 6.82 | 5.92 | 6.48 | 
CC(=O)O[C@H]1C(=O)[C@@]2(C)[C@H]([C@H](OC(=O)c3ccccc3)[C@]3(O)C[C@H](OC(=O)[C@H](O)[C@@H](NC(=O)c4ccccc4)c4ccccc4)C(C)=C1C3(C)C)[C@]1(OC(C)=O)CO[C@@H]1C[C@@H]2O [PACLITAXEL] |  | 8.15 | 7.55 |  |  | pIC50 [6]: 5.59; pIC50 [11]: 7.68
COc1ccc(/C=C/C(=O)c2ccccc2-c2ccc(OC)c(OC)c2OC)cc1O | 6.80 | 6.77 | 6.64 | 6.32 | 6.72 | 
COc1ccc(C(=O)/C=C/c2ccccc2-c2ccc(F)nc2)cc1 | 4.89 | 5.00 | 5.09 | 4.89 | < 4.30 | 
